# Screening results as filed in PubChem.
# Hits are enriched below; roughly 4.7% of the tested compounds scored in any of these assays.
# MrgX1 allo act: positive allosteric modulators of MrgX1, primary screen, HEK293 cells, Fluo-4 calcium flux; Mas-related G-protein coupled receptor member X1 (Homo sapiens), Q96LB2; FDSS; stronger effect = higher value; B-score at 10 µM; hit rate 0.63% among 310,000;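 active = plate-corrected calcium response at least 3 library SD above typical, normal starting fluorescence, not activating the receptor alone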;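 also: compound read alongside a low EC10 to EC30 dose of BAM8-22 agonist; peak minus trough fluorescence over baseline measured at the second addition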
# Cl transport mod: KCC2 cotransporter modulators, thallium flux, primary screen, cell-based, HEK293 KCC2, FluoZin-2 fluorescence, MLSMR. Solute carrier family 12 member 5 (Homo sapiens), Q9H2X9. KCC2 cells, thallium flux FluoZin-2 fluorescence. B-score of Tl+ flux slope (higher = more flux/activation; lower = inhibition) at 10 µM. hit rate 2.2% among 190,000;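 active = thallium flux slope and its plate-corrected score both differing from the plate sample mean at a set confidence after two filtering rounds, in either direction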;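 also: slope of fluorescence scaled to starting intensity during 10 to 20 s after thallium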
# MrgX1 antagonist: antagonists of human MrgX1 receptor, primary screen, HEK293 cells, Fluo-4 calcium flux. B-score at 10 µM. hit rate 1.3% among 310,000. Mas-related G-protein coupled receptor member X1 (Homo sapiens), Q96LB2. BAM8-22 antagonism; stronger effect = lower value;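 active = calcium-response B-score plate-corrected more than 3 library SD below zero, starting fluorescence within 5 deviations, no agonist response on first addition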;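 also: peak minus trough fluorescence over baseline after final BAM8-22 challenge near maximal dose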
# RGS4 block: RGS4 inhibitors, primary screen, cell-based, HEK293 M3R inducible RGS4, calcium flux; hit rate 0.45% among 310,000; B-score at 10 µM; AID 463165, 2010; Fluo-4 calcium flux; stronger effect = higher value; triggered by carbachol at its EC20; Regulator of G-protein signaling 4 (Homo sapiens), P49798;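 active = B-score, a plate-corrected calcium signal, over three deviations above library mean, with baseline fluorescence within five deviations of library mean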;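 also: RGS4 expression induced by doxycycline in cells with stable M3 receptor; B-score is computed from the integrated fluorescence ratio over baseline after carbachol; higher B-score means a larger calcium signal and so more RGS4 inhibition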
# RGS4 pot: RGS4 potentiators or activators, primary screen, cell-based, HEK293 M3R inducible RGS4, calcium flux; hit rate 0.92% among 310,000; carbachol calcium flux Fluo4; stronger effect = lower value; B-score at 10 µM;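 active = B-score of the integrated calcium signal more than 4 SD below the library mean, with starting fluorescence not abnormally high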;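 also: negative B-score means reduced calcium response which marks RGS4 activation or potentiation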
#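 test system = M3R-expressing HEK293 line, RGS4 induced by doxycycline | probe or stimulus = carbachol at ECmax as muscarinic agonist stimulus | timing = dye loading 30 min 37 °C, buffer rest 30 min RT | signal = calcium dye Fluo4 fluorescence | evaluation = B score from integrated fluorescence ratio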
# MrgX1 ag: agonists of human MrgX1 receptor, primary screen, HEK293 cells, Fluo-4 calcium flux | Fluo-4 calcium fluorescence, agonist mode; stronger effect = higher value | B-score at 10 µM | hit rate 0.44% among 310,000 | AID 588627, 2011;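 active = calcium response B-score plate-corrected fluorescence ratio at least 3 library SD, with starting fluorescence B-score inside 5 SD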
#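 Material – MrgX1-expressing HEK293 cells · Input – 15,000 cells seeded per well · Dosing – compound as first of three additions · Times – overnight seeding, then 1 h dark dye loading · Measured by – kinetic Fluo-4 NW fluorescence of intracellular calcium · Read-out – B-scored fluorescence response ratio · Benchmarks – positive and negative control wells on each plate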
# MrgX1 PAM conf: MrgX1 positive allosteric modulators, duplicate retest, confirmation, HEK293 cells, Fluo-4 calcium flux; shares compounds with MrgX1 allo act; Fluo-4 calcium fluorescence, FDSS; activation (ratio percentage), % at 10 µM; hit rate 13% among 1,200; AID 602413, 2012;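 active = ratio at least 3 SD above the weak peptide control, stable starting fluorescence, no direct agonism earlier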;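 also: compound followed by low BAM8-22 agonist challenge near EC20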
# HEK293 Ca flux: nonspecific calcium signal in parental HEK293, confirmation, counter-screen for MrgX1 antagonist project, parental HEK293 cells, Fluo-4 calcium flux; fluorescence ratio F(max-min)/F0 at 10 µM; hit rate 2% among 4,000; shares compounds with MrgX1 antagonist; AID 624111, 2012; Fluo-4 calcium fluorescence, FDSS;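 active = duplicate-averaged calcium fluorescence ratio at least three times the standard deviation of buffer wells, a nonspecific response in parental cells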
# HEK293 Ca counter: calcium response in parental HEK293 cells, primary screen, counter-screen for MrgX1 allosteric activator project, cell-based, Fluo-4 calcium flux, duplicate | shares compounds with MrgX1 antagonist | hit rate 0.4% among 4,000 | AID 624114, 2012 | fluorescence ratio F(max-min)/F0 at 10 µM | Fluo-4 fluorescence ratio; stronger effect = higher value;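 active = calcium fluorescence ratio, averaged over duplicates, at least 3 SD of the buffer-well ratio, meaning a nonspecific response in receptor-free cells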;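 also: untransfected parental HEK293 lacking MrgX1 used as counterscreen for MrgX1 allosteric activators; fluorescence change taken during the second addition on a kinetic imager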
# HEK293 Ca cntr2: calcium response in parental HEK293 cells, primary screen, counter-screen for MrgX1 agonist project, cell-based, Fluo-4 calcium flux, duplicate, agonist mode; shares compounds with MrgX1 antagonist; Fluo-4 calcium fluorescence (FDSS); stronger effect = higher value; fluorescence ratio F(max-min)/F0 at 10 µM; hit rate 8.7% among 4,000; AID 624115, 2012;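 active = calcium fluorescence ratio at least three times the spread of buffer wells, meaning a non-specific response in parental cells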
# Numbers without * were called inactive; i = inactive; nt = no result shown.
SMILES,MrgX1 allo act,Cl transport mod,MrgX1 antagonist,RGS4 block,RGS4 pot,MrgX1 ag,MrgX1 PAM conf,HEK293 Ca flux,HEK293 Ca counter,HEK293 Ca cntr2
CCc1ccc(N(CC(=O)Nc2ccc(OC)cc2OC)S(C)(=O)=O)cc1,14.7*,-0.0351,i,i,i,i,i,i,i,i
Cc1ccc(Nc2nc(C(=O)N3CCC(C(=O)NCc4ccccc4)CC3)cs2)cc1,i,nt,i,i,i,i,nt,nt,nt,nt
CCCCNC(=O)O[C@H]1C[C@@H]2CCN3C(=O)CCC[C@H]([C@H]1Cc1ccccc1)[C@H]23,i,nt,i,i,i,i,nt,nt,nt,nt
Cc1c(C(=O)NCCSCc2c(F)cccc2Cl)cnn1-c1ccc(F)cc1,i,-2.46,i,i,i,i,nt,nt,nt,nt
Cc1cccc(C(=O)N[C@H](C(=O)Nc2nccs2)C(C)C)c1,24.1*,1.64,i,i,i,i,i,i,i,i
C[C@]12CCC3c4ccc(O)cc4CCC3C1CC/C2=N\N (some centres undefined),i,nt,i,i,i,i,nt,nt,nt,nt
CCOc1cc(-c2cc(-c3ccc(C)cc3)nc(N)c2C#N)ccc1O,i,nt,i,i,i,i,nt,nt,nt,nt
O=C(c1ccc(-n2cncn2)c([N+](=O)[O-])c1)N1CCN(S(=O)(=O)c2ccc(Cl)cc2)CC1,i,nt,i,i,i,i,nt,nt,nt,nt
CC1=C(C)C(O)N(Cc2ccccc2)C1=O (centres undefined),i,nt,i,i,i,i,nt,nt,nt,nt
O=C(NCCc1ccccc1)C(=O)c1c(-c2ccccc2)[nH]c2ccccc12,11.4*,-1.33,i,i,i,i,i,i,i,i
CSCC[C@H](NC(=O)[C@@H]1Cc2ccccc2CN1)C(=O)NC1CCCC1,8.5*,nt,i,i,i,i,i,i,i,i
Cc1nn(C)c(C(=O)NC2C3CC4CC(C3)CC2C4)c1Cl (centres undefined),12.9*,-0.298,i,i,i,i,i,i,i,i
O=C(C1CC1)N1CCc2cc(Br)cc(S(=O)(=O)N3CCCCCC3)c21,11.3*,-1.53,i,i,i,i,i,i,i,i
COc1ccc(CNc2ccccc2)cc1Br,9.41*,-0.00701,i,i,i,i,i,i,i,i
C=C(C)COc1ccc2c(C)c(CCC(=O)N3C[C@H]4C[C@@H](C3)c3cccc(=O)n3C4)c(=O)oc2c1,27.8*,nt,i,i,i,i,i,i,i,i
Cc1cc(/C=C(\C#N)C(=O)N2CCCCC2)cc(C)c1O,i,nt,i,i,i,i,nt,nt,nt,nt
COc1cccc(/C=C/C(=O)N(C)CC(=O)Nc2ccc(Cl)c(C(F)(F)F)c2)c1,i,nt,i,i,i,i,nt,nt,nt,nt
COC(=O)c1n[nH]c2ccccc12,i,nt,i,i,i,i,nt,nt,nt,nt
